Results on one compound are retold here after ChEMBL document CHEMBL4266040, “Structure-Based Engineering of Irreversible Inhibitors against Histone Lysine Demethylase KDM5A” (J Med Chem, 2018).

Activity calls are given as the source filed them. The rule behind the calls is not given here.

The nature of data set [1]: Effective permeability of the compound at pH 7.4 by PAMPA. It counts as ADME. Particulars: read-out: Peff. In outline: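 PAMPA with a lipid/dodecane artificial membrane and pH 7.4 buffer in donor and acceptor wells. Compounds diluted from 10 mM DMSO stock to 0.05 mM final, 0.5% DMSO. Donor stirred during a 30 min permeation at room temperature. Donor and acceptor concentrations read by UV. Permeability given in 10−6 cm s−1: >100 high, 10–100 moderate, <10 low.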

Data set [2] concerns BT-474. The data set is described as follows: Cytotoxicity against human BT474 cells assessed as reduction in cell viability at >5 uM after 24 hrs by celltiter glo assay. It counts as functional, cell-based. In outline: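 BT474 cells treated with compound; viability read by CellTiter-Glo luminescence 24 h after treatment.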
(Cellular ATP, detected with luciferase, serves as a proxy for viable cell number.)

The test system of data set [3] is BT-474. The data set is described as follows: Growth inhibition of human BT474 cells at 0.11 to 3.5 uM after 12 days by IncuCyte live cell imaging method. In kind it is functional, cell-based. In outline: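 BT474 cells grown with compound; percent confluence tracked by IncuCyte live-cell imaging every 4 h over 300 h.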
For data set [4], the system named is MCF7. The data set is described as follows: Cytotoxicity against human MCF7 cells assessed as cell killing at 5 to 10 uM after 24 hrs by bright-field microscopy. In kind it is functional, cell-based.
For the next data set, the system named is MDA-MB-231. The data set is described as follows: Cytotoxicity against human MDA-MB-231 cells assessed as cell killing at 5 to 10 uM after 24 hrs by bright-field microscopy. It counts as functional, cell-based.
The next data set concerns HEK-293T. Description: Cytotoxicity against HEK293T cells assessed as cell killing at 5 to 10 uM after 24 hrs by bright-field microscopy. It counts as cell-based. Conditions: human.
The subject of data set [5] is MCF7. The data set is described as follows: Inhibition of KDM5 human MCF7 cells assessed as up-regulation of STING protein expression at 1 to 5 uM after 48 hrs by Western blot analysis relative to control. It counts as cell-based. The method in brief: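 MCF7 cells treated with compound or 0.1% DMSO for 30 or 48 h; total cell lysates analysed by Western blot with specific antibodies.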
(A western blot detects proteins with antibodies after separation by electrophoresis.)

Data set [6] concerns MCF7. Description: Inhibition of KDM5 human MCF7 cells assessed as up-regulation of STING mRNA expression at 1 to 5 uM after 48 hrs by RT-qPCR assay relative to control. In kind it is cell-based. In outline:
(§1)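 MCF7 cells treated with compound or DMSO for 48 h; target mRNA quantified by real-time RT-PCR; biological triplicates.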

In data set [7] the test system is MCF7. The data set is described as follows: Inhibition of KDM5 human MCF7 cells assessed as up-regulation of MT1F mRNA expression at 1 to 5 uM after 48 hrs by RT-qPCR assay relative to control. It counts as cell-based. In outline: as §1
(Quantitative PCR measures a nucleic acid by following its amplification.)

Data set [8] relates to MCF7. The data set is described as follows: Inhibition of KDM5 human MCF7 cells assessed as up-regulation of MT1H mRNA expression at 1 to 5 uM after 48 hrs by RT-qPCR assay relative to control. In kind it is cell-based. The method in brief: as §1
A short description of data set [9]: Metabolic stability in human BT474 cell culture media assessed as parent compound remaining at 10 uM after 24 hrs by LC-MS/MS analysis. Conditions: read-out: Stability. In kind it is physicochemical.
The nature of data set [10]: Drug uptake in human BT474 cells at 2.5 uM after 24 hrs by LC-MS/MS analysis. It counts as ADME, cell-based. Conditions: bt-474, 24 h. In outline:
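Compound incubated with BT474 cells for 24 h; cells lysed and compound level in the extract determined.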

For data set [11], the target named is Lysine-specific demethylase 5A (Homo sapiens, UniProt P29375). Description: Inhibition of KDM5A in human BT474 cells assessed as effect on H3K4me3 methylation levels up to 5 uM after 48 hrs by immunocytochemistry.
Chain of Lysine-specific demethylase 5A (P29375 whole entry): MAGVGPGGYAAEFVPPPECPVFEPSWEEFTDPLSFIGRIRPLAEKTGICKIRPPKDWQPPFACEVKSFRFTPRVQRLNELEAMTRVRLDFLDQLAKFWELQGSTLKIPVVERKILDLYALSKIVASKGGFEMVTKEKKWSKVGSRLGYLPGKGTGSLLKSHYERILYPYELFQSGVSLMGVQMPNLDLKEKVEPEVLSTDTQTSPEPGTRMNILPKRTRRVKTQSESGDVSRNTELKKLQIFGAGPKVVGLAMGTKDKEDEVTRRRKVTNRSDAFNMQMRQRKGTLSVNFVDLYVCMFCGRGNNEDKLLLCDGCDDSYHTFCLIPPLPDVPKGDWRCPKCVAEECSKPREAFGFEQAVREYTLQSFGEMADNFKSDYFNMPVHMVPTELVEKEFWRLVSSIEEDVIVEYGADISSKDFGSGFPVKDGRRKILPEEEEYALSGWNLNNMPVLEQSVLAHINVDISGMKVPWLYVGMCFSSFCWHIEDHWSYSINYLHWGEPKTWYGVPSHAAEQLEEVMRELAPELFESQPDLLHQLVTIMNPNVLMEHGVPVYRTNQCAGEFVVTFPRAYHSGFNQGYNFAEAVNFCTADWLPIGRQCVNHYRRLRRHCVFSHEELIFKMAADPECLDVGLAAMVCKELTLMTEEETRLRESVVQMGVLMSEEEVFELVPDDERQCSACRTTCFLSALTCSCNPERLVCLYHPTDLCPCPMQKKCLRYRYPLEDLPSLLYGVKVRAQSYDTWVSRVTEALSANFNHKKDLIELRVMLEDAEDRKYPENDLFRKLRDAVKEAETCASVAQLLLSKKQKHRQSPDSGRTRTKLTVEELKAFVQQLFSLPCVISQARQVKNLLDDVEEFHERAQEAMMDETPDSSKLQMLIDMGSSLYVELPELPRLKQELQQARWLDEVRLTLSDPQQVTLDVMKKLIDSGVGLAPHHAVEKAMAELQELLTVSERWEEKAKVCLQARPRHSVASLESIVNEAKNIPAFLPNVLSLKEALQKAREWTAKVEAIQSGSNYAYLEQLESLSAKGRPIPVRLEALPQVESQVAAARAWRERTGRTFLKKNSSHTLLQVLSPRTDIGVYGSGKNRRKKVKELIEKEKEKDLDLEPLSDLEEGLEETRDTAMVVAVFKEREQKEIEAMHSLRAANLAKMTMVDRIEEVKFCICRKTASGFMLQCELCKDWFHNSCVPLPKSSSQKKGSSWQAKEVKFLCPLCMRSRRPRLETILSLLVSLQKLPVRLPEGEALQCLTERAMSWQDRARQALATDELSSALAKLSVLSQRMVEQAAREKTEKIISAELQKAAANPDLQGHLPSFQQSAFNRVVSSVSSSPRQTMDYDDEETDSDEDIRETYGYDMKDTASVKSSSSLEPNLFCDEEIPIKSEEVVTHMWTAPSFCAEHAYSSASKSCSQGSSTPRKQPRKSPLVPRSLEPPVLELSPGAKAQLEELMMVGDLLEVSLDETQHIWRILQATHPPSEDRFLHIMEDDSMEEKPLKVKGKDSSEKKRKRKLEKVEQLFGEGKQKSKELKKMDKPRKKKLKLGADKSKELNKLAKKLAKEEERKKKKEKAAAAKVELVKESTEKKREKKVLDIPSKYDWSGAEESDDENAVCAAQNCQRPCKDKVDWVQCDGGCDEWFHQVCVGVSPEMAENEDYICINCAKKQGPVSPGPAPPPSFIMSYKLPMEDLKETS

As to `CC(C)OC(=O)c1ccnc2cc(C(OCCN3CCCCC3)c3cccc(NC(=O)/C=C/CN(C)C)c3)sc12` (stereo not drawn), the Papp in data set [1] was determined as 71.4 ×10⁻⁶ cm/s. In addition, the outcome in the data set on BT-474 [2], in the data set with MCF7 [4] and with MDA-MB-231 was Active. The “growth inhibition (GI)” value with BT-474 [3] is “inactive”. For the same compound, the Activity entry with HEK-293T is “Toxic”. Moreover, the fold change (FC) in the data set with MCF7 [5], with MCF7 [6], with MCF7 [7] and in the data set on MCF7 [8] was less than 2 throughout. In data set [9], the remaining at 24 h, 10 µM turned out to be 80%. Further, the Drug uptake entry in data set [10] is “Active”. The inhibition result in data set [11] was “inactive”.
